Results of several laboratories.
Compare with care: the assays were run in different laboratories.
pH: 7.4

Structure (SMILES) | technique | sample | time | logD
CN1CCC(Nc2ncnc3ccc(-c4cccc(N5CCOCC5)c4)cc23)CC1 | shake flask | aqueous buffer | – | 2.5
C=CC(=O)N1CC2(CCN(c3nc4c(c(-c5c(C)ccc6[nH]ncc56)c3C#N)C[C@H]3C[C@@H]4C3(C)C)C2)C1 | – | – | – | 4.4
O=C(O)c1ccc(NS(=O)(=O)c2ccc(Cl)c(Cl)c2)cc1 | shake flask | aqueous buffer | – | 0.6
Cc1ccc(Nc2cnnc3ccc(-c4ccc(N5CCCN(C)CC5)cc4)cc23)cn1 | shake flask | aqueous buffer | – | 3.3
NCCOCC(=O)N1CCC[C@H](C(=O)NCc2nc(-c3ccc(C(F)(F)F)cc3)cs2)C1 | shake flask | aqueous buffer | – | 0.47
C=CC(=O)N1CC2(CCN(c3nc4c(c(-c5cc(O)cc6ccccc56)c3C#N)COC(C)(C)C4)C2)C1 | – | – | – | 4.3
CC(C)N=c1cc2n(-c3ccc(Cl)cc3)c3ccccc3nc-2cc1Nc1ccc(Cl)cc1 | shake flask | aqueous buffer | – | 5.76
CN1CCN(c2cccc(-c3ccc4ncnc(Nc5ccc([N+](=O)[O-])c(C(F)(F)F)c5)c4c3)c2)CC1 | shake flask | aqueous buffer | – | > 3.9
CNS(=O)(=O)c1ccc(Nc2ncc(C(F)(F)F)c(N3CCC(C)(O)CC3)n2)c(C)c1 | shake flask | aqueous buffer | 1 h | 3.8
N=C(CC(O)c1cc2c(F)cc(F)cc2c2cc(C(F)(F)F)ccc12)Nc1ccc(Br)cc1 (stereo not shown) | – | – | – | 5.37
N#Cc1ccc(-c2csc(CNC(=O)[C@H]3CCCN(C(=O)COCCF)C3)n2)cc1 | shake flask | aqueous buffer | – | 1.6
Cn1cc2c(C(=O)O)ccc(NS(=O)(=O)c3ccc(OCC4CCC4)c(Cl)c3)c2n1 | shake flask | aqueous buffer | – | 2
C=C1C[C@@]23CC[C@H]4[C@@](C)(CCC[C@@]4(C)C(=O)O[C@@H]4O[C@H](CO)[C@@H](O)[C@H](O)[C@H]4O)[C@@H]2CC[C@]1(O[C@@H]1O[C@H](CO)[C@@H](O)[C@H](O)[C@H]1O)C3 | shake flask | aqueous buffer | – | -1.45
CC(C)NCCOCC(=O)N1CCC[C@H](C(=O)NCc2nc(-c3ccc(C(F)(F)F)cc3)cs2)C1 | shake flask | aqueous buffer | – | 1.5
C[C@H](O)c1cnc(NS(=O)(=O)c2ccc(C(F)(F)F)c(Cl)c2)nc1 | shake flask | aqueous buffer | – | 0.4
c1cc(-c2ccc3ncnc(Nc4ncco4)c3c2)nc(N2CCOCC2)n1 | shake flask | aqueous buffer | – | 3.4
Cc1ccc(Nc2cnnc3ccc(-c4ccc(N5CCN(C)CC5)cc4)cc23)cn1 | shake flask | aqueous buffer | – | 3.5
CCOCC(=O)N1CCC[C@H](C(=O)NCc2nc(-c3ccc(C)nc3)cs2)C1 | shake flask | aqueous buffer | – | 1.4
C[C@@H]1CN(c2cccc(-c3ccc4ncnc(Nc5ncco5)c4c3)c2)C[C@H](C)O1 | shake flask | aqueous buffer | – | > 3.6
COCC(=O)N1CCC[C@H](C(=O)NCc2nc(-c3ccc(C#N)cc3)cs2)C1 | shake flask | aqueous buffer | – | 1.5
c1cc(-c2ccc3ncnc(Nc4ncco4)c3c2)nc(N2C[C@H]3C[C@@H]2CO3)n1 | shake flask | aqueous buffer | – | 3.1
C[C@H](O)c1ccc(NS(=O)(=O)c2ccc(OCC3CCC3)c(Cl)c2)c2nn(C)cc12 | shake flask | aqueous buffer | – | 3.8
c1cc(-c2ccc3ncnc(Nc4ncco4)c3c2)cc(N2CC3(COC3)C2)c1 | shake flask | aqueous buffer | – | > 4
C=CC(=O)N1CC2(CCN(c3nc4c(c(-c5cc(O)cc6ccccc56)c3C)COC(C)(C)C4)C2)C1 | – | – | – | 4.3
CN(c1ncco1)c1ncnc2ccc(-c3cccc(N4CCOCC4)c3)cc12 | shake flask | aqueous buffer | – | 2.1
CNS(=O)(=O)c1ccc(Nc2ncc(C(F)(F)F)c([C@H]3CC[C@](C)(O)CC3)n2)c(C)c1 | shake flask | aqueous buffer | 1 h | 3.6
O=[N+]([O-])c1ccc(Nc2ncnc3ccc(-c4cccc(N5CCOCC5)c4)cc23)cc1C(F)(F)F | shake flask | aqueous buffer | – | > 3.4
C=CC(=O)N1CC2(CCN(c3nc4c(c(-c5cc(O)cc6ccccc56)c3Cl)COC(C)(C)C4)C2)C1 | – | – | – | 4.9
